Compound activity deposited in PubChem by ICCB-Longwood Screening Facility, Harvard Medical School.
LANA-nucl inh = inhibitors of KSHV LANA-nucleosome binding, primary screen, biochemical, fluorescence polarization, FITC-LANA1-23, chicken nucleosomes; FITC-LANA1-23 / chicken nucleosome fluorescence polarization; hits give low values; z-score (concentration not given with the values); 51,000 tested, 0.3% active;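 active = both repeat wells score below -2 in polarization z-score versus plate sample wells, excluding overly bright wells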
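Material: Purified chicken nucleosomes with FITC-labelled LANA N-terminal peptide (1-23) | Reagent: 50 nM FITC-LANA1-23 probe | Medium: TEN-BT buffer, pH 7.5 | Times: 10–45 min incubation at room temperature | Detection: Fluorescence polarization | Replication: Duplicates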
BasE inh = BasE siderophore enzyme inhibitors, primary screen, biochemical, Acinetobacter baumannii ATCC 17978, fluorescence polarization; 84,000 tested, 0.1% active; AID 485350, 2010; inhibition, % (concentration not given with the values); purified BasE, fluorescence polarization binding displacement; in the data active = inhibition above about 25%, passing the limit was not always enough
Large screens that a line does not name were inactive. Hits are enriched below; roughly 0.3% of the tested compounds scored in any of these assays.

O=C1/C(=C\C=C\c2ccco2)SC(=S)N1NS(=O)(=O)c1ccccc1	BasE inh 40
CC(C)C(C(=O)O)N1C(=O)/C(=C/C=C/c2ccco2)SC1=S (stereo not given)	none
O=C1C(c2ccnc3ccccc23)=C(O)c2ccccc21	LANA-nucl inh -4.2
Cc1csc(C(C#N)C(=O)CSc2cc(C)c3ccccc3n2)n1 (stereo not given)	none (no result: LANA-nucl inh)
COc1ccccc1N=C(N)Nc1cccc(C(F)(F)F)c1	none (no result: LANA-nucl inh)
O=C1C(c2ccc(I)cc2)=C(O)c2ccccc21	none (no result: LANA-nucl inh)
O=C(O)CCC(C(=O)O)N1C(=O)/C(=C/C=C/c2ccco2)SC1=S (stereo not given)	LANA-nucl inh -2.2
Cc1csc(C(C#N)C(=O)CSc2nc3ccccc3n2-c2ccccc2)n1 (stereo not given)	BasE inh 35 (no result: LANA-nucl inh)
CCOC(=O)c1c(C)n(CCNC(C)=O)c2cc(Br)c(OC)cc12	none
